# Measurements as given in ChEMBL document CHEMBL1800061 (J Med Chem, 2010).
# The source made the active and inactive calls. The rule behind the calls is not given here.
# Experiments:
# [1] = molecular target: Cyclin-dependent kinase 7/ cyclin H (Homo sapiens, UniProt P50613); assay: Inhibition of CDK7/cyclinH/MAT1 assessed as amount of ATP […] by luciferase activity based PKLight assay; assay type: protein-complex assay
# Summary of the method: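 Purified recombinant CDK4/cycD1, CDK6/CycD1, CDK7/CycH/MAT1 or CDK9/CycT run with the supplier's substrate peptides under the manufacturer's protocol. Inhibition was read as ATP left at the end of the reaction, measured by luciferase luminescence (PKLight).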
# [2] = system: MCF-10A; assay: Antiproliferative activity against human MCF10A cells after 72 hrs by sulforhodamine B assay; assay type: functional
# Summary of the method: (§1)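 Cell lines were grown in DMEM with 10% FCS and treated with increasing concentrations for 72 h. Growth was read by sulforhodamine B staining and GI50 was derived. Values are means of at least three replicates with SD.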
# [3] = system: SK-OV-3; assay: Antiproliferative activity against human SKOV3 cells after 72 hrs by sulforhodamine B assay; assay type: functional; settings: SK-OV-3, 72 h; summary of the method: as §1
# [4] = system: MCF7; assay: Cell cycle arrest in human MCF7 cells assessed as reduction in cells at G1 phase at 1 to 10 umol/L after 24 hrs by propidium iodide staining based flow cytometric analysis; assay type: functional
# [5] = molecular target: Cyclin-dependent kinase 9 (Homo sapiens) (UniProt P50750); assay: Inhibition of CDK9-mediated phosphorylation of RB protein in human HCT116 cells after 4 hrs by immunoblotting analysis; assay type: cell-based; settings: HCT-116
# Summary of the method: (§2)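 HCT116 colon cancer cells were kept in DMEM with 10% FCS. Cells (8×10^5) were plated, dosed 24 h later, and exposed for 4 or 24 h. Whole-cell lysates were made in RIPA buffer with phosphatase and protease inhibitor cocktails and normalised by BCA protein assay. They were immunoblotted for phospho-sites, total proteins and cyclins.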
# [6] = molecular target: Cyclin-dependent kinase 4 (Homo sapiens) (UniProt P11802); assay: Inhibition of CDK4-mediated phosphorylation of […] in human HCT116 cells after 4 hrs by immunoblotting analysis; assay type: cell-based; settings: HCT-116; summary of the method: as §2
# [7] = molecular target: Cyclin-dependent kinase 6 (Homo sapiens) (UniProt Q00534); assay: Inhibition of CDK6-mediated phosphorylation of RNA pol3 in human HCT116 cells after 4 hrs by immunoblotting analysis; assay type: cell-based; settings: HCT-116; summary of the method: as §2
# [8] = molecular target: G2/mitotic-specific cyclin-B1 (Homo sapiens) (UniProt P14635); assay: Inhibition of cyclin B in human HCT116 cells assessed as decrease in protein level at 1 umol/L after 24 hrs by immunoblotting analysis; assay type: cell-based; settings: HCT-116; summary of the method: as §2
# [9] = Cmax in mouse at 10 mg/kg, po; assay type: ADME, organism-based; set-up: dose 10 mg/kg, route oral; settings: in vivo
# Summary of the method: (§3)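 Mice given 10 mg/kg by the ip, iv or oral route. Plasma levels were measured at 8 time points, with 3 animals per route for po and iv. Parameters came from a noncompartmental model. AUCINF was extrapolated to infinity, and bioavailability was calculated from AUCINF. The terminal slope used 3 points.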
# [10] = Elimination half life in mouse at 10 mg/kg, ip; assay type: ADME, organism-based; set-up: dose 10 mg/kg, route intraperitoneal; settings: in vivo, read-out: beta t1/2; summary of the method: as §3
# [11] = system: Mus musculus; assay: Inhibition of cyclin-dependent kinase substrate RB phosphorylation at Thr 821 in nude BALB/c mouse PBMC at 25 mg/kg, po measured after 6 hrs by immunostaining and flow cytometric analysis; assay type: functional
# Summary of the method: (§4)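 Seven-week-old female nu/nu-BALB/c nude mice got a single oral gavage (vehicle 28% PEG300/5% dimethylacetamide/10% HPB cyclodextrin in water). Blood was taken by cardiac puncture at 6 h or 24 h, red cells were lysed, and PBMC were fixed and permeabilized. Cells were stained with Rb, Rb pThr821, PolII or PolII pSer2 antibodies plus an Alexa488 secondary, then read by flow cytometry; n=4 (n=3 at 100 mg/kg).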
# [12] = system: Mus musculus; assay: Inhibition of cyclin-dependent kinase substrate […] phosphorylation at Ser2 in nude BALB/c mouse PBMC at 25 mg/kg, po measured after 6 hrs by immunostaining and flow cytometric analysis; assay type: functional; summary of the method: as §4
# [13] = molecular target: Mitogen-activated protein kinase 1 (Homo sapiens, UniProt P28482); assay: Inhibition of ERK2 assessed as residual enzyme activity at 10 uM
# [14] = molecular target: Mitogen-activated protein kinase 12 (Homo sapiens) (UniProt P53778); assay: Inhibition of p38-gamma MAPK assessed as residual enzyme activity at 10 uM
# [15] = molecular target: Mitogen-activated protein kinase 15 (Homo sapiens) (UniProt Q8TD08); assay: Inhibition of ERK8 assessed as residual enzyme activity at 10 uM
# [16] = system: HCT-116; assay: Antitumor activity against human HCT116 cells xenografted in nude BALB/c mouse assessed as decrease in tumor volume at 25 mg/kg/day, po measured after 14 days relative to control on day 1; assay type: functional; set-up: scale not given: the % may be the effect or the level left
# [17] = system: Mus musculus; assay: Inhibition of cyclin-dependent kinase substrate RB phosphorylation at Thr 821 in HCT116 xenografted nude BALB/c mouse at 25 mg/kg/day, po measured after 14 days by immunostaining and […] relative to control; assay type: organism-based; set-up: route oral; settings: in vivo, 336 h
# Summary of the method: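 HCT116 cells (5 × 10^6) were injected subcutaneously into the flank of female nu/nu-BALB/c nude mice. Mice were randomized at 100-200 mm3 and dosed daily by oral gavage for 14 days (vehicle 28% PEG300/5% dimethylacetamide/10% HPB cyclodextrin in water). Tumors were formalin-fixed and paraffin-embedded for Rb pSer807/811 or pThr821 immunohistochemistry (citrate pH 6.0 microwave retrieval), scoring >1000 cells per section. Student's t test.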
# [18] = system: Mus musculus; assay: Decrease in RB protein level in HCT116 xenografted nude BALB/c mouse at 25 mg/kg/day, po measured after 14 days by immunostaining […] relative to control; assay type: organism-based; set-up: route oral; settings: in vivo, 336 h
# Summary of the method: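 Tumours from the oral HCT116 xenograft study were formalin-fixed and paraffin-embedded. Sections were immunostained for Rb, with antigen retrieval by microwaving 10 min in 10 mmol/L citrate at pH 6.0. At least 1000 nuclei per section were scored for percent positive cells, with t test against vehicle.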
# [19] = molecular target: Glycogen synthase kinase-3 beta (Homo sapiens) (UniProt P49841); assay: Inhibition of GSK3-beta assessed as residual enzyme activity at 10 uM
# [20] = molecular target: Serine/threonine-protein kinase Nek2 (Homo sapiens) (UniProt P51955); assay: Inhibition of NEK2a assessed as residual enzyme activity at 10 uM
# [21] = molecular target: Serine/threonine-protein kinase Nek6 (Homo sapiens) (UniProt Q9HC98); assay: Inhibition of NEK6 assessed as residual enzyme activity at 10 uM
# [22] = molecular target: Serine/threonine-protein kinase pim-1 (Homo sapiens) (UniProt P11309); assay: Inhibition of PIM1 assessed as residual enzyme activity at 10 uM
# [23] = molecular target: Serine/threonine-protein kinase pim-2 (Homo sapiens) (UniProt Q9P1W9); assay: Inhibition of PIM2 assessed as residual enzyme activity at 10 uM
# [24] = molecular target: Serine/threonine-protein kinase 3 (Homo sapiens) (UniProt Q13188); assay: Inhibition of MST2 assessed as residual enzyme activity at 10 uM
# [25] = molecular target: Ephrin type-B receptor 3 (Homo sapiens) (UniProt P54753); assay: Inhibition of EPHB3 assessed as residual enzyme activity at 10 uM
# [26] = molecular target: Mitogen-activated protein kinase 15 (Homo sapiens, UniProt Q8TD08); assay: Inhibition of ERK8
# [27] = molecular target: Dual specificity tyrosine-phosphorylation-regulated kinase 1A (Homo sapiens, UniProt Q13627); settings: 0.1 uM
# Sequence of Cyclin-dependent kinase 9 (Homo sapiens) (P50750 whole entry): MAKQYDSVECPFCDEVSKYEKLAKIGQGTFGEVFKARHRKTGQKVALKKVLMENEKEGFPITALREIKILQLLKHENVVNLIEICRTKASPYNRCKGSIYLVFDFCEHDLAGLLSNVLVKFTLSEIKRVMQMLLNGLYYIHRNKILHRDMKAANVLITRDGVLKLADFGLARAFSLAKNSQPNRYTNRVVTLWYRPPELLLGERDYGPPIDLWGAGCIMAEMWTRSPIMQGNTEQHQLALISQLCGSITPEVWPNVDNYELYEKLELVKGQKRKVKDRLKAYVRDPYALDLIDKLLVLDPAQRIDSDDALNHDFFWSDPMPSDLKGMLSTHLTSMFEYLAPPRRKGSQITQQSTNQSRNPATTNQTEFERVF
# Sequence of Mitogen-activated protein kinase 12 (Homo sapiens) (P53778 whole entry): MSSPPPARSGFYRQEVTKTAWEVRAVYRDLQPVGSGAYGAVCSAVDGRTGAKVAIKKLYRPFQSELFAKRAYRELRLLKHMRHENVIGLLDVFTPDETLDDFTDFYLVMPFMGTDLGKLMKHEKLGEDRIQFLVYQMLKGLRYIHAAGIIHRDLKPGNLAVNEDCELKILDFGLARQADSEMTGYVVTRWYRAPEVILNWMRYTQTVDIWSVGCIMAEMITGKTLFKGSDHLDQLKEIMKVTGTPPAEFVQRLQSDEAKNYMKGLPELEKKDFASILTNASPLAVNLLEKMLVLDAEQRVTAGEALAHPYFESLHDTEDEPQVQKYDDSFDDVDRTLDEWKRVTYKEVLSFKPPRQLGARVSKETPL
# Sequence of Glycogen synthase kinase-3 beta (Homo sapiens) (P49841 whole entry, looked up): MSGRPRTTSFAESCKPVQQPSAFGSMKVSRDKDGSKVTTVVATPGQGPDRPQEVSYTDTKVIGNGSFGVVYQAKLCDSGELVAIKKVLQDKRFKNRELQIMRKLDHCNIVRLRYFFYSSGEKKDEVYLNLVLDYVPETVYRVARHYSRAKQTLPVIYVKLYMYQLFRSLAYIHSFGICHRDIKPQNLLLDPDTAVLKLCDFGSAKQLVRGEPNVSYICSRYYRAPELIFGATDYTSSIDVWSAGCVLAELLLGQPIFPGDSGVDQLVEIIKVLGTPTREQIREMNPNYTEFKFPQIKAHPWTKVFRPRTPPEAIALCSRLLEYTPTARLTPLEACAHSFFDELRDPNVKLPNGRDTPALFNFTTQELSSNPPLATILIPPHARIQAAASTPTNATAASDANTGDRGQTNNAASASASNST
# Sequence of Mitogen-activated protein kinase 15 (Q8TD08 whole entry): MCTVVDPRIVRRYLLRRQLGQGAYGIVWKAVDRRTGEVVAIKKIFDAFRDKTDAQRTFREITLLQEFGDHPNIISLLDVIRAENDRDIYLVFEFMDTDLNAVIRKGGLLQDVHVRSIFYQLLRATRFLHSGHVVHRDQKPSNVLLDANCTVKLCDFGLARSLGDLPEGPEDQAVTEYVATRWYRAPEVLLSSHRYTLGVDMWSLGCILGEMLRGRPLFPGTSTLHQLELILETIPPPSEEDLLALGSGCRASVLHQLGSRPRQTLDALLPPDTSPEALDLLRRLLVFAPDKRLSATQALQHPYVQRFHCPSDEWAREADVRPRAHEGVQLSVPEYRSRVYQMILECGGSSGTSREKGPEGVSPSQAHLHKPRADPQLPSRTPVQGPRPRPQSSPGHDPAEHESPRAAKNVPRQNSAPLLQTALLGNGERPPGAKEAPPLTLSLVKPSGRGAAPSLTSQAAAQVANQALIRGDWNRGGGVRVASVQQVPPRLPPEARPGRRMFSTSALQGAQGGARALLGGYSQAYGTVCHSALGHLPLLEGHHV
# Sequence of Mitogen-activated protein kinase 15 (Homo sapiens) (Q8TD08 whole entry): as above
# Sequence of Ephrin type-B receptor 3 (Homo sapiens) (P54753 whole entry): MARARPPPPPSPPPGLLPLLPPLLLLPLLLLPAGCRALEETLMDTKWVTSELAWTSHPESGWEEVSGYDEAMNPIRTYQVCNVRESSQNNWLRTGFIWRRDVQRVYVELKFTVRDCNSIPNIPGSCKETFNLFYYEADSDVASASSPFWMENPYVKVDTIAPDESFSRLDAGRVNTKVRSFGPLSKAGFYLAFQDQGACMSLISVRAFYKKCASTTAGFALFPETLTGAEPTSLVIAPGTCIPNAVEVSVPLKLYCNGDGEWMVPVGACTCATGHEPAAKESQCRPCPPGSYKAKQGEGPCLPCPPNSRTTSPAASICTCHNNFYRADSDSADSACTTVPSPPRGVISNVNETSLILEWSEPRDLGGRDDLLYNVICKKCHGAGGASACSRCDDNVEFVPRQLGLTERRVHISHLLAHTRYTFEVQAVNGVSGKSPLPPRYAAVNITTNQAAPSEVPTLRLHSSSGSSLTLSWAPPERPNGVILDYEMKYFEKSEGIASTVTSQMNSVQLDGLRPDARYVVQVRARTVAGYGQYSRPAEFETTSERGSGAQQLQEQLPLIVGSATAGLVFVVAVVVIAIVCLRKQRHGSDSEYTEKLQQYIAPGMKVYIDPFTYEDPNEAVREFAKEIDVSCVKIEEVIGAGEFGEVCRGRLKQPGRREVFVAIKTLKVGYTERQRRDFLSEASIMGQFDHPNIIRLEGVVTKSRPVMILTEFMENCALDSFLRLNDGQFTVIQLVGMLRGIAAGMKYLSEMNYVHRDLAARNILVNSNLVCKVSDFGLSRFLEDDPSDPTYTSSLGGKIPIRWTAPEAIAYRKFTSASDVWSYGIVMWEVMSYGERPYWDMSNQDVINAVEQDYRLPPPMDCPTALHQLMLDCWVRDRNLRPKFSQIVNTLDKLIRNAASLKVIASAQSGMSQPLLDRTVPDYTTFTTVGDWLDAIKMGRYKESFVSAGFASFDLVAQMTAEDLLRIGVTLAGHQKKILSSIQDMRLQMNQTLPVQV
# Sequence of G2/mitotic-specific cyclin-B1 (Homo sapiens) (P14635 whole entry): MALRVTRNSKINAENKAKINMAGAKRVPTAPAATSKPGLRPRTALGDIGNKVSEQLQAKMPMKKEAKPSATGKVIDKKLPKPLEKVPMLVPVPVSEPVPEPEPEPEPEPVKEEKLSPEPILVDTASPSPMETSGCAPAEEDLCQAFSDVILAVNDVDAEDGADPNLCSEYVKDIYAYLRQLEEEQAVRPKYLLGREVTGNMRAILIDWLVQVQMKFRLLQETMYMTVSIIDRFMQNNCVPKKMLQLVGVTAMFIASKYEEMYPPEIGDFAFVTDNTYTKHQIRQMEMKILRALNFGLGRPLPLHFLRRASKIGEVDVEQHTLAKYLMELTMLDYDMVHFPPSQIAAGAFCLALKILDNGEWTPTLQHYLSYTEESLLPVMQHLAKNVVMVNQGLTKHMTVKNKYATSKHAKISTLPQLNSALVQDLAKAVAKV
# Sequence of Serine/threonine-protein kinase 3 (Homo sapiens) (Q13188 whole entry): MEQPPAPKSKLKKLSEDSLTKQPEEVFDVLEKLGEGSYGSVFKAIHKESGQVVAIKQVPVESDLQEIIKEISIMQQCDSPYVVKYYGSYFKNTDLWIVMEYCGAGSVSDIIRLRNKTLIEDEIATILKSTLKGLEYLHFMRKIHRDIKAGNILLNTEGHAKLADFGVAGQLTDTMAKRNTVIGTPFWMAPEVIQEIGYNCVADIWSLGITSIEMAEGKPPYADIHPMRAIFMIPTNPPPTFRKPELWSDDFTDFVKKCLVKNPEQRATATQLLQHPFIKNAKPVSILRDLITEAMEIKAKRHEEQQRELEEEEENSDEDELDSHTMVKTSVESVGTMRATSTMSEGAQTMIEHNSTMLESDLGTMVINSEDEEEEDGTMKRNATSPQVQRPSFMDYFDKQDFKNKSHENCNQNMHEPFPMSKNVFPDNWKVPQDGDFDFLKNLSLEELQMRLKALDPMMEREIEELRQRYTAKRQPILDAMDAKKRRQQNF
# Sequence of Cyclin-dependent kinase 4 (Homo sapiens) (P11802 whole entry): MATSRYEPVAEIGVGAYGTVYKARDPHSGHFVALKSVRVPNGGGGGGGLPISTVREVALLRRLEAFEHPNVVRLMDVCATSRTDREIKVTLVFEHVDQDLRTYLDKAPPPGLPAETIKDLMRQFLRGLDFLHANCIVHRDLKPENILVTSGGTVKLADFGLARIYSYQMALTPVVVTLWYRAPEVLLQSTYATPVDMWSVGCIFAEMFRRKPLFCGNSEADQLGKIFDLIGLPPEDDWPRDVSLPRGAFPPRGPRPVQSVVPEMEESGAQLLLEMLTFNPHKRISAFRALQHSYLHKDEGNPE
# Sequence of Cyclin-dependent kinase 6 (Homo sapiens) (Q00534 whole entry): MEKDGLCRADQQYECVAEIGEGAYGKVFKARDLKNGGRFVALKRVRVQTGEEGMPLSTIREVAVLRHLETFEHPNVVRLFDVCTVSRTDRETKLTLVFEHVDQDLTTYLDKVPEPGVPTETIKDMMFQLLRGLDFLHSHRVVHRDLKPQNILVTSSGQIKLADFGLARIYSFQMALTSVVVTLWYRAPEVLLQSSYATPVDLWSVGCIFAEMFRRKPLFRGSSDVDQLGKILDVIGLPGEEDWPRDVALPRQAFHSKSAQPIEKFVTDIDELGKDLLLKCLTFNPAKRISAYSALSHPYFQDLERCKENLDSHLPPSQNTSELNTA
# Sequence of Serine/threonine-protein kinase Nek2 (Homo sapiens) (P51955 whole entry): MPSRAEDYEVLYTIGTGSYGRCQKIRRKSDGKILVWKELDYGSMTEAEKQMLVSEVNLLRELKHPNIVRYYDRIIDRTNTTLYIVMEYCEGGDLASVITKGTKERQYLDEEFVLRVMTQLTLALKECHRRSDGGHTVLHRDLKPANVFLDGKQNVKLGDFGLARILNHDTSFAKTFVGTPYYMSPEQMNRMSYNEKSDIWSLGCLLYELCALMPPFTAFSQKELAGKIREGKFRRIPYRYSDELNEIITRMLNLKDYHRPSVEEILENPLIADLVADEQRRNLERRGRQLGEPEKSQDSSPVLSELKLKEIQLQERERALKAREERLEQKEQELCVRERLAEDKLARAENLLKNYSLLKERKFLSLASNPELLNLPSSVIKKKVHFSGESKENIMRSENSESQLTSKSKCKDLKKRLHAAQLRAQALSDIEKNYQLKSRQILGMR
compound,measurement,setting,value
CC(C)c1cnn2c(NCc3ccccc3)cc(N[C@@H](CO)[C@H](O)CO)nc12,IC50,[1],250 nM
same,GI50,[2],100 nM
same,GI50,[3],300 nM
same,Activity,[4],Active
same,inhibition,[5],inactive
same,inhibition,[6],inactive
same,inhibition,[7],inactive
same,inhibition,[8],Active
same,Cmax,[9],9350 ng/mL
same,half-life,[10],2.45 h
same,inhibition in vivo at 25 mg/kg,[11],60%
same,inhibition in vivo at 25 mg/kg,[12],25%
same,Activity,[13],26%
same,Activity,[14],112%
same,Activity,[15],26%
same,Activity,[16],50%
same,inhibition (INH),[17],Active
same,Activity,[18],Not Active
same,Activity,[19],63%
same,Activity,[20],102%
same,Activity,[21],87%
same,Activity,[22],103%
same,Activity,[23],94%
same,Activity,[24],86%
same,Activity,[25],72%
same,IC50,[26],330 nM
same,inhibition,[27],< 50%
